ChEMBL document CHEMBL1146333, “Synthesis and antitumor evaluation of a novel series of triaminotriazine derivatives” (Bioorg Med Chem, 2007)
Active and inactive are the calls of the source. The rule behind the calls is not given here.

How the values were obtained:
[1] = test system: HT-29; experiment: Growth inhibition of human HT29 cells at 10 uM after 72 hrs by SRB assay; type: functional; settings: for inhibition at 10 µM: HT-29, 72 h
Method in brief: (§1)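 SRB growth assay on HCT-116 or HT-29 cells (RPMI-1640, 10% FBS, 37 °C, 5% CO2). Seeded at 6000 cells/well, attached overnight, exposed in triplicate at 10 μM for 72 h. Cells TCA-fixed, SRB-stained, A515 read. Percent inhibition = [1 − A515 treated/A515 control] × 100; mean of three determinations.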

[2] = test system: HCT-116; experiment: Growth inhibition of human HCT116 cells at 10 uM after 72 hrs by SRB assay; type: functional; settings: for inhibition at 10 µM: HCT-116, 72 h; method in brief: as §1
[3] = test system: HT-29; experiment: Growth inhibition of human HT29 cells after 72 hrs by SRB assay; type: functional, cell-based; settings: HT-29, 72 h
Method in brief: (§2)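 HCT-116 and HT-29 human colorectal lines (ATCC) grown in RPMI-1640 with 10% FBS, 2 mmol/L glutamine, penicillin/streptomycin, at 37 °C in 5% CO2. Seeded at 6000 cells/well, attached overnight, then treated in triplicate with graded concentrations for 72 h. Cells fixed in 10% TCA, stained with SRB, and A515 read. IC50 obtained by the Logit method; mean of three independent tests.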

[4] = test system: HCT-116; experiment: Growth inhibition of human HCT116 cells after 72 hrs by SRB assay; type: functional, cell-based; settings: HCT-116, 72 h; method in brief: as §2
[5] = Cmax in Sprague-Dawley rat at 10 mg/kg, po after 15 mins; type: ADME, organism-based; set-up: dose 10 mg/kg, route oral; settings: in vivo
Method in brief: (§3)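 Sprague–Dawley rats given one oral gavage dose of 10 mg/kg suspended in 0.5% CMC-Na. Orbital-sinus blood drawn at 0, 5, 15, 30 min and 1, 2, 4, 6, 8 h; plasma frozen at −70 °C, extracted with EtOAc, and quantified by LC–MS/MS. Cmax and Tpeak read directly from the data; t1/2 = 0.693/k; mean ± SD.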

[6] = Oral bioavailability in Sprague-Dawley rat at 10 mg/kg; type: ADME, organism-based; settings: in vivo
Method in brief: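 Rats received 10 mg/kg oral (0.5% CMC-Na) or 2 mg/kg iv (PEG400:cremophor 100:15). Serial plasma samples, 0–8 h, quantified by LC–MS/MS after EtOAc extraction. F = (AUCoral × Dose_iv)/(AUC_iv × Dose_oral) × 100%.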

[7] = Elimination half life in Sprague-Dawley rat at 10 mg/kg, po; type: ADME, organism-based; set-up: dose 10 mg/kg, route oral; settings: in vivo; method in brief: as §3
[8] = Elimination half life in Sprague-Dawley rat at 2 mg/kg, iv; type: ADME, organism-based; set-up: dose 2 mg/kg, route intravenous; settings: in vivo
Method in brief: (§4)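 Sprague–Dawley rats acclimatized one week, then given one iv dose of 2 mg/kg in PEG400:cremophor (100:15, v/v). Orbital-sinus blood drawn under light ether at 0, 5, 15, 30 min and 1, 2, 4, 6, 8 h; plasma stored at −70 °C.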

[9] = Mean resident time in Sprague-Dawley rat at 10 mg/kg, po; type: ADME, organism-based; set-up: dose 10 mg/kg, route oral; settings: in vivo; method in brief: as §3
[10] = Mean resident time in Sprague-Dawley rat at 2 mg/kg, iv; type: ADME, organism-based; set-up: dose 2 mg/kg, route intravenous; settings: in vivo; method in brief: as §4
[11] = test system: Rattus norvegicus; experiment: Volume of distribution in Sprague-Dawley rat at 2 mg/kg, iv; type: ADME, organism-based; set-up: dose 2 mg/kg, route intravenous; settings: in vivo; method in brief: as §4
[12] = Clearance in Sprague-Dawley rat at 2 mg/kg, iv; type: ADME, organism-based; set-up: dose 2 mg/kg, route intravenous; settings: in vivo; method in brief: as §4
[13] = test system: Mus musculus; experiment: Increase in body weight in KM mouse at 100 mg/kg, ip; type: functional; settings: route intraperitoneal
[14] = test system: Mus musculus; experiment: Increase in body weight in KM mouse at 200 mg/kg, ip after 7 days; type: functional; settings: route intraperitoneal
Method in brief: (§5)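 Sarcoma 180 cells implanted in the axilla of female KM mice (6–8 weeks) on Day 0, randomized on Day 1 (control 20/group, treated 10/group). Treated mice got 200 mg/kg ip once daily for 7 days, suspended in 0.5% CMC. Mice killed 24 h after the last dose; body and tumor weights taken. Inhibition = (control − treated mean tumor weight)/control mean tumor weight × 100%.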

[15] = test system: Mus musculus; experiment: Tumor weight in KM mouse at 100 mg/kg, ip; type: functional; settings: route intraperitoneal
[16] = test system: Mus musculus; experiment: Tumor weight in KM mouse at 200 mg/kg, ip after 7 days; type: functional; settings: route intraperitoneal; method in brief: as §5
[17] = test system: Sarcoma-180; experiment: Antitumor activity in sarcoma180 cells implanted in KM mouse at 200 mg/kg, ip after 7 days; type: functional; settings: route intraperitoneal; method in brief: as §5

SMILES | inhibition at 10 µM [1] [%] | inhibition at 10 µM [2] [%] | other results
Fc1ccc(Nc2nc(N3CCOCC3)nc(N3CCOCC3)n2)cc1 | 80.2 | – | Activity [2]: inactive
c1ccc(Nc2nc(NCCN3CCOCC3)nc(Nc3ccccc3)n2)cc1 | 23.4 | 30.1 | –
Clc1ccc(Nc2nc(Nc3ccccc3)nc(N3CCOCC3)n2)cc1 | 87.1 | 51.7 | IC50 [3]: 37 µM
CCOc1ccc(Nc2nc(Nc3ccccc3)nc(N3CCOCC3)n2)cc1 | 87.5 | 64.1 | –
COc1ccc(Nc2nc(Nc3ccc(OC)cc3)nc(N3CCN(CCO)CC3)n2)cc1 | 49.3 | – | Activity [2]: inactive
Fc1ccc(Nc2nc(NCc3ccccc3)nc(N3CCOCC3)n2)cc1 | 87.1 | 10.1 | –
COc1ccc(Nc2nc(NCc3ccccc3)nc(N3CCOCC3)n2)cc1 | 88.4 | 20.1 | –
c1ccc(CNc2nc(N3CCOCC3)nc(N3CCOCC3)n2)cc1 | 5.2 | – | Activity [2]: inactive
CSc1ccc(Nc2nc(Nc3ccc(C)cc3)nc(N3CCOCC3)n2)cc1 | 54.1 | 71.1 | IC50 [4]: 120 µM
COc1ccc(Nc2nc(Nc3ccc(F)cc3)nc(N3CCOCC3)n2)cc1 | 82.3 | – | Activity [2]: inactive
c1ccc(Nc2nc(N3CCOCC3)nc(N3CCOCC3)n2)cc1 | 80.5 | 44.9 | –
COc1ccc(Nc2nc(Nc3ccccc3)nc(N3CCN(CCO)CC3)n2)cc1 | 77.3 | 19 | –
c1ccc(CNc2nc(NCc3ccccc3)nc(N3CCOCC3)n2)cc1 | 50 | – | Activity [2]: inactive
COc1ccc(Nc2nc(Nc3ccc(S(N)(=O)=O)cc3)nc(N3CCOCC3)n2)cc1 | 83.2 | 69 | –
COc1ccc(Nc2nc(NCCN3CCOCC3)nc(Nc3ccccc3)n2)cc1 | 74.6 | – | Activity [2]: inactive
C1CN(c2nc(N3CCOCC3)nc(N3CCOCC3)n2)CCO1 | – | – | Activity [1]: inactive; Activity [2]: inactive
c1ccc(Nc2nc(Nc3ccccc3)nc(N3CCOCC3)n2)cc1 | 85 | 81.3 | IC50 [3]: 31 µM; IC50 [4]: 4.7 µM
COc1ccc(Nc2nc(Nc3ccc(SC)cc3)nc(N3CCOCC3)n2)cc1OC | 81.4 | 79.2 | –
COc1ccc(Nc2nc(N3CCOCC3)nc(N3CCOCC3)n2)cc1 | 74.2 | 6.9 | –

SMILES | inhibition at 10 µM [1] [%] | inhibition at 10 µM [2] [%] | other results
Brc1ccc(Nc2nc(Nc3ccccc3)nc(N3CCOCC3)n2)cc1 | 89.7 | 77.7 | IC50 [3]: 25 µM
COc1ccccc1Nc1nc(Nc2ccccc2)nc(N2CCOCC2)n1 | 89.3 | 78.3 | –
FC(F)(F)Oc1ccc(Nc2nc(Nc3ccccc3)nc(N3CCOCC3)n2)cc1 | 87.3 | 63.4 | –
OCCNc1nc(Nc2ccccc2)nc(Nc2ccccc2)n1 | 33.9 | – | Activity [2]: inactive
COc1cccc(Nc2nc(Nc3ccccc3)nc(N3CCOCC3)n2)c1 | 87.4 | 82.6 | IC50 [3]: 39 µM
Fc1ccc(Nc2nc(Nc3ccc(OC(F)(F)F)cc3)nc(N3CCOCC3)n2)cc1 | 85.5 | 62 | –
Cc1ccc(CNc2nc(Nc3ccccc3)nc(N3CCOCC3)n2)cc1 | 75.3 | 15.7 | –
COc1ccc(Nc2nc(NCCO)nc(Nc3ccccc3)n2)cc1 | 13.7 | – | Activity [2]: inactive
Fc1ccc(Nc2nc(Nc3ccccc3)nc(N3CCOCC3)n2)cc1 | 90 | 60.1 | –
NS(=O)(=O)c1ccc(Nc2nc(Nc3ccccc3)nc(N3CCOCC3)n2)cc1 | 80.4 | 96.2 | IC50 [4]: 2 µM
c1ccc(CNc2nc(Nc3ccccc3)nc(N3CCOCC3)n2)cc1 | 90.5 | 48.7 | –
COc1ccc(Nc2nc(Nc3ccccc3)nc(N3CCOCC3)n2)cc1 | 100 | 81.4 | IC50 [3]: 30 µM; IC50 [4]: 0.76 µM; Cmax [5]: 1290 ng/mL; bioavailability [6]: 30.9%; half-life [7]: 1.16 h; half-life [8]: 1.09 h; MRT [9]: 1.88 h; MRT [10]: 1.06 h; Vdss [11]: 2.11 L/kg; clearance [12]: 22.7 mL/min/kg; Activity [13]: 29.3 g; Activity [14]: 27.3 g; Activity [15]: 1.65 g; Activity [16]: 0.89 g; Activity [17]: 40.7%
COc1ccc(Nc2nc(Nc3ccc(OC)cc3)nc(N3CCOCC3)n2)cc1 | 80.6 | 53.3 | IC50 [3]: 100 µM
NC(=O)c1ccc(Nc2nc(Nc3ccccc3)nc(N3CCOCC3)n2)cc1 | 87.8 | 85.8 | IC50 [3]: 8.1 µM; IC50 [4]: 9.6 µM
OCCN1CCN(c2nc(Nc3ccccc3)nc(Nc3ccccc3)n2)CC1 | 76.1 | 22 | –
NS(=O)(=O)c1ccc(Nc2nc(N3CCOCC3)nc(N3CCOCC3)n2)cc1 | – | – | Activity [1]: inactive; Activity [2]: inactive
NS(=O)(=O)c1ccc(Nc2nc(NCc3ccccc3)nc(N3CCOCC3)n2)cc1 | 68.6 | – | Activity [2]: inactive
COc1ccc(Nc2nc(Nc3ccccc3)nc(N3CCOCC3)n2)cc1OC | 76.4 | 84.7 | IC50 [4]: 0.92 µM
